The list is not random: actives were taken first. Their share in the collection is about 2.1%.
Efflux pump inh = blocks antifungal efflux pumps in multiplex yeast assay | AID 485275 | S. cerevisiae Candida pump triplex, Nile Red efflux | inhibition, % at 10 µM | 330,000 compounds, 0.44% hits;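 active means plate passing quality check with inhibition over a set limit, or well fluorescence over plate mean plus 4 SD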;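 further: Nile Red retained in pooled yeast measured as flow cytometry median fluorescence; higher means more Nile Red kept so more efflux inhibition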
SUMO Mot1 rescue = inhibitors of SUMOylation pathway: yeast Mot1-301 growth rescue. S. cerevisiae Mot1-301 growth rescue, ATP luminescence, 38.5C; percent above DMSO median, 100 means doubled. growth rescue, % at 18.8 µM. 320,000 compounds, 1% hits. AID 2716;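 active means every valid replicate shows activation above 250% relative to neutral control wells; inactive means the rest, any valid replicate at or below 250%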
RTF Ca sens act = increases calcium sensitivity of human cardiac regulated thin filaments; IANBD-labeled TnC RTF fluorescence at EC20 calcium; 0% EC20 calcium, 100% full calcium; activation, % at 7.2 µM; 340,000 compounds, 0.24% hits; P19429+P45379;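 active means activation above the mean over all tested compounds plus 3 SD, cut at about 30% in these data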;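 further: rise in fluorescence read as greater calcium sensitivity of cardiac thin filaments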
ARNT TACC3 PPI = disrupts binding between human ARNT and TACC3; 390,000 compounds, 0.66% hits; AlphaScreen His-ARNT PAS-B/GST-TACC3 binding, luminescence; TACC3 fragment carries E629A point mutation; inhibition, % at 9.99 µM; Q9Y6A5; AID 623870;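 active means mean inhibition of replicates at least 50% and at least half of replicates each reaching 50%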
UCH37 inh = blocks the human deubiquitinase UCH37; Q9Y5K5; purified proteasome/UCH37, Ub-AMC cleavage fluorescence; inhibition, % (test concentration not listed); 330,000 compounds, 0.33% hits; AID 588478;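 active means mean inhibition over replicate wells above about 20%, limit read from the data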
Target sequence (Q9Y5K5 whole entry, looked up): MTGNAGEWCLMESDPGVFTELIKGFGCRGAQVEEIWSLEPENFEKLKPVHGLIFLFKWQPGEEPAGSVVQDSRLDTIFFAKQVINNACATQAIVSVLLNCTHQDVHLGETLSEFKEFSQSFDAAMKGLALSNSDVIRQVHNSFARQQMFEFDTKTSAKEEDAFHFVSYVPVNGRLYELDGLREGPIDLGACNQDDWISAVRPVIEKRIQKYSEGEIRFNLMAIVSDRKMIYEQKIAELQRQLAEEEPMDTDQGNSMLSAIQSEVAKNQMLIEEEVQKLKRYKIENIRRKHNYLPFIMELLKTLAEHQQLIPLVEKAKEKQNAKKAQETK
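Material: human UCH37 enzyme supplied as purified proteasome complex. Measure: % inhibition of Ub-AMC cleavage fluorescence. Medium: pH 7.4 Tris-HCl (50 mM) with ovalbumin, ATP-MgCl2, DTT. Times: 30 min preincubation with enzyme, 25 min cleavage at room temperature. Detection: AMC fluorescence intensity at 355/460 nm.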
Cardiac RTF inh = cardiac RTF calcium desensitization; 340,000 compounds, 0.12% hits; AID 493244; inhibition, % at 7.15 µM; IANBD-labeled cardiac RTF, Ca2+ fluorescence;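 active means inhibition above the mean inhibition of all tested compounds plus 3 SD, cut at about 17% in these data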;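 further: assay run at fixed EC70 calcium of 1.6 mM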
Numbers stand for hits; - = inactive; . = no result shown; + = active, no number; ! = not active in a repeat.

SMILES	Efflux pump inh	SUMO Mot1 rescue	RTF Ca sens act	ARNT TACC3 PPI	UCH37 inh	Cardiac RTF inh
Cc1cc(N(C)N=Cc2ccccc2O)nc(-c2ccccc2O)n1	.	.	.	.	-	.
O=C(c1ccccc1)c1c[nH]c(C(=O)NNc2ccccc2)c1	-	404.2	-	-	-	-
COc1ccc(/C=N/Nc2nnc(C)n2N)cc1OC	-	-	-	54	.	-
COc1cc(OC)c2c(-c3ccccc3)cc(=O)oc2c1	-	319	-	-	-	-
CCCCc1ccc(/C=C2\C(=O)c3ccccc3C(O)=C2C(=O)OCC)cc1	1.1	-	.	.	.	.
CC(C)CC(=O)ON=C1C(=O)N(c2ccccc2)c2ccccc21	.	.	.	.	-	.
CCOc1ccc(-c2cc(C(=O)NCC3CCCO3)c3ccccc3n2)cc1 (stereo not drawn)	-	352	-	-	-	-
O=C(NCc1ccccn1)Nc1cccc(NC(=O)NCc2ccccn2)c1	-	-	-	78	-	-
Cn1nnnc1SC1CC(=O)N(c2ccccc2)C1=O (stereo not drawn)	-	-	-	-	-	-
CCOc1cc(C(c2c(C)[nH][nH]c2=O)c2c(C)[nH][nH]c2=O)cc([N+](=O)[O-])c1O	-	-	-	+	-	-
COc1ccc(OCC(=O)Nc2ccc(C(=O)Nc3ccccc3C(=O)O)cc2)cc1	-	-	-	-	-	-
Cc1ccc(-c2nnn(CC(=O)NCCc3ccc4c(c3)OCO4)n2)o1	-	329	-	-	-	-
Nc1cc(=O)[nH]c(SCC(=O)NNC(=O)Cc2ccccc2)n1	-	333.3	-	-	-	-
COc1ccc(Br)cc1C(=O)Nc1cccc(-c2nnc(-c3ccco3)o2)c1	-	331	-	-	-	-
CCOC(=O)c1c(NC(=O)c2nn(CC)cc2Br)sc(C)c1C	-	-	-	-	-	-
CCn1nc(-c2ccccc2)c2nc3ccccc3nc21	-	-	50.1	.	-	-
CCOC(=O)C1=C(C)N=c2s/c(=C/c3cccc([N+](=O)[O-])c3O)c(=O)n2C1c1ccc(OC)cc1OC (stereo not drawn)	0.7	-	-	-	.	-
Cc1ccc(C(=O)NCC(=O)OCN2C(=O)c3ccccc3C2=O)cc1C	-	-	-	.	-	-
Cc1ccc(C=NNC(=O)c2cccc(NC(=O)c3ccccc3C)c2)o1	.	.	.	.	-	.
O=S(=O)(Nc1cccc2cccnc12)c1ccc(S(=O)(=O)N2CCCC2)cc1	-	-	-	67	-	-
COc1ccc(N2CCN(CCCNC(=O)C(=O)c3c[nH]c4ccccc34)CC2)cc1	-	-	-	48	-	-
Cc1ccc(C=NNC(=O)c2ccc(Br)o2)s1	.	.	.	.	-	.
C(=N\Nc1nc2ccccc2s1)/c1ccc2c(c1)OCO2	-	-	-	-	.	-
COc1cc2[nH]c(=S)nc(NCCc3ccc(C)cc3)c2cc1OC	.	.	-	-	-	-
N#C/C(=C\c1ccc(N2CCOCC2)o1)c1nc2ccccc2[nH]1	-	-	259	-	.	-
SMILES	Efflux pump inh	SUMO Mot1 rescue	RTF Ca sens act	ARNT TACC3 PPI	UCH37 inh	Cardiac RTF inh
COc1cc(C=NNS(=O)(=O)c2ccc(C(C)(C)C)cc2)cc([N+](=O)[O-])c1O	.	.	.	.	-	.
Cc1cccc(C)c1N=C1SC(CC(=O)Nc2c(C)cccc2C)C(=O)N1CCc1ccccn1 (stereo not drawn)	-	468.0	-	-	.	-
C=C(C)CNC(=S)N=c1scc(C)n1CC	.	.	.	.	-	.
S=C(NCc1ccc(Cl)cc1Cl)NC1CCCCC1	-	645	-	-	-	-
CCN1CCN(CC(O)COCC2COc3ccccc3O2)CC1 (stereo not drawn)	-	-	-	-	-	-
O=C(NCCCN1CCOCC1)c1ccc(CS(=O)(=O)Cc2ccccc2Cl)o1	-	-	-	+	-	-
CN1CCC(OC(c2ccccc2)c2ccccc2)CC1	-	321!	-	-	-	-
Cc1n[nH]c(C)c1N1C(=O)c2cccc3c(N4CCCCCC4)ccc(c23)C1=O	-	-	317	-	-	-
O=C(CN1C(=O)c2ccccc2S1(=O)=O)NCCSc1ccccc1	-	.	-	-	-	-
COc1cccc(/C(O)=C2/C(=O)C(=O)N(CCCN3CCOCC3)C2c2ccncc2)c1 (stereo not drawn)	-	-	-	-	20	-
Cc1ccc(NC(=O)CSc2ccc3nnc(-c4ccccn4)n3n2)cc1	-	-	-	-	-	-
COC(=O)c1scc(C)c1NN=C(C)c1ccc(F)cc1F	.	.	.	.	-	.
Cc1c(C)c2c(OCC(=O)N3CCC(C(=O)O)CC3)cc3c(c2oc1=O)CCC(C)(C)O3	-	-	-	45	-	-
CNCCCNC(=O)c1ccc(/C=N/O)nc1	-	-	-	61	.	-
CSc1nnc(-c2ccc(S(=O)(=O)N3CCOCC3)cc2)n1CC1CCCO1 (stereo not drawn)	-	333	-	-	-	-
O=C(NCCN1CCOCC1)c1cccc(S(=O)(=O)N2CCCCC2)c1	-	-	-	-	-	-
Cc1ccc(NC(=S)C2=C(O)c3ccccc3N(C)S2(=O)=O)cc1	-	-	-	-	21	-
CCOC(=O)C(=O)NNc1ccc(F)cc1	-	413	.	.	-	.
C=CCN1C(=O)/C(=C/C=C2/N(CC)c3ccc(S(=O)(=O)N(C)C)cc3N2CC)SC1=S	-	-	429	-	-	-
O=C(CSc1nnc2c(n1)[nH]c1ccccc12)Nc1ccc(S(=O)(=O)Nc2ncccn2)cc1	.	.	-	49	-	-
CC(C)C(=O)Nc1ccc(-c2nc3ccccc3c(=O)o2)cc1	-	-	-	16	-	-
COc1ccc(C=NNC(=O)c2cc(-c3ccccc3OC)nc3ccccc23)cc1COC(C)=O	.	.	.	.	-	.
NNC(=O)c1nc[nH]c1C(=O)Nc1ccccn1	-	-	-	48	.	-
CCN(CC)c1ccc2cc(-c3nnc(-c4ccccc4)o3)c(=O)oc2c1	-	-	705	-	-	-
COc1ccc(C(=O)NN=C(C)CC(=O)Nc2cccc(C(F)(F)F)c2)cc1	.	.	.	.	-	.
SMILES	Efflux pump inh	SUMO Mot1 rescue	RTF Ca sens act	ARNT TACC3 PPI	UCH37 inh	Cardiac RTF inh
O=S(=O)(N=C(c1ccccc1)N1CCOCC1)c1ccc(Br)cc1	.	.	.	.	-	.
Cc1ccc(S(=O)(=O)N=c2sccn2C)cc1	.	.	.	.	-	.
CC(=NNC(=S)Nc1ccc(F)cc1)C1CC1	.	.	.	.	-	.
Cc1ccc(OCC(=O)NCCNC(=O)c2ccco2)cc1	-	348	-	-	-	-
COc1ccccc1/C=C/C=Nn1c(-c2ccco2)n[nH]c1=S	.	.	.	.	-	.
O=C(/C=C/c1ccco1)NC(=S)Nc1ccccc1	-	-	-	-	-	-
Cc1cc(C)cc(OCC(=O)NN=Cc2ccncc2)c1	.	.	.	.	-	.
Cc1ccc(C=c2sc3nc(-c4ccco4)nn3c2=O)o1	.	.	.	.	-	.
O=C(CNc1n[nH]c(=O)[nH]c1=O)NN=Cc1cccnc1	.	.	.	.	-	.
